In ChEMBL document CHEMBL4152306, “Synthesis and biological evaluation of new coumarins bearing 2,4-diaminothiazole-5-carbonyl moiety” (Eur J Med Chem, 2018):
Converted amounts (≈) assume the structure as drawn.

Legend:
[1] = Antioxidant activity assessed as DPPH radical scavenging activity incubated for 30 mins under dark condition by spectrophotometric method; format: functional
Method in brief: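 Test compounds dissolved in DMSO; 20 µl sample mixed with 250 µl DPPH in methanol (working solution diluted from 0.5 mM methanolic stock to absorbance […] at 517 nm). Kept 30 min at room temperature in dark, absorbance read at 517 nm against compound-free control; ascorbic acid standard. Triplicates; % inhibition from control vs sample absorbance; IC50 reported.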

[2] = Antioxidant activity assessed as ferric ion reduction by measuring FeSO4 equivalents reducing Fe3+-TPTZ to Fe2+-TPTZ at 100 ug/ml after 25 mins by FRAP assay; format: functional
Method in brief: (§1)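 FRAP reagent: 10 mM TPTZ in 40 mM HCl, 20 mM FeCl3·6H2O and 300 mM acetate buffer pH 3.6 (1:1:10). 20 µl sample (tested 5 to 100 µg/ml) mixed with 150 µl reagent, incubated 37°C for 25 min, absorbance at 593 nm. Values as µM FeSO4·7H2O equivalents from calibration curve; ascorbic acid as standard.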

[3] = Antioxidant activity assessed as ferric ion reduction by measuring FeSO4 equivalents reducing Fe3+-TPTZ to Fe2+-TPTZ at 10 ug/ml after 25 mins by FRAP assay; format: functional; method in brief: as §1
[4] = Antioxidant activity assessed as ferric ion reduction by measuring FeSO4 equivalents reducing Fe3+-TPTZ to Fe2+-TPTZ at 5 ug/ml after 25 mins by FRAP assay; format: functional; method in brief: as §1
SW480 = experiment: Cytotoxicity against human SW480 cells assessed as inhibition of cell proliferation after 48 hrs by MTT assay; format: functional, cell-based; settings: SW480, 48 h
Method in brief: (§2)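 Cells seeded at 8 × 10³ per well in complete medium, incubated overnight at 37°C, 5% CO2, then exposed to a range of compound concentrations (DMSO solutions; 0.1% DMSO negative control, etoposide positive control) for 48 h at 37°C. Viability by MTT, absorbance 570 nm. IC50 from dose-response curves, mean ± SE of at least three independent experiments.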

HepG2 = experiment: Cytotoxicity against human HepG2 cells assessed as inhibition of cell proliferation after 48 hrs by MTT assay; format: functional, cell-based; settings: HepG2, 48 h; method in brief: as §2
[5] = Antioxidant activity assessed as ferric ion reduction by measuring FeSO4 equivalents reducing Fe3+-TPTZ to Fe2+-TPTZ at 40 ug/ml after 25 mins by FRAP assay; format: functional; method in brief: as §1
[6] = Antioxidant activity assessed as ferric ion reduction by measuring FeSO4 equivalents reducing Fe3+-TPTZ to Fe2+-TPTZ at 80 ug/ml after 25 mins by FRAP assay; format: functional; method in brief: as §1
[7] = Antioxidant activity assessed as ferric ion reduction by measuring FeSO4 equivalents reducing Fe3+-TPTZ to Fe2+-TPTZ at 20 ug/ml after 25 mins by FRAP assay; format: functional; method in brief: as §1
MCF7 [8] = experiment: Cytotoxicity against human MCF7 cells assessed as inhibition of cell proliferation after 48 hrs by MTT assay; format: functional, cell-based; settings: MCF7, 48 h; method in brief: as §2
MCF7 [9] = experiment: Cell cycle arrest in human MCF7 cells assessed as accumulation at S phase at 11.2 ug/ml after 48 hrs by propidium iodide staining based flow cytometry (reference value: 26.04%); format: functional
MCF7 [10] = experiment: Induction of apoptosis in human MCF7 cells assessed as late apoptotic cells at 11.2 ug/ml after 48 hrs by Annexin-V-FITC/propidium iodide staining based flow cytometry (reference value: 15.6%); format: functional
Method in brief: (§3)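 MCF-7 cells seeded in 6-well plates, incubated overnight at 37 °C, 5% CO2, treated 48 h; untreated cells as negative control, etoposide as standard. Cells trypsinized, PBS-washed twice, pelleted at 1200 rpm, resuspended in 500 µl binding buffer with 5 µl each Annexin V-FITC and PI, 5–15 min at room temperature in dark, then flow cytometry.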

MCF7 [11] = experiment: Cell cycle arrest in human MCF7 cells assessed as accumulation at G1 phase at 11.2 ug/ml after 48 hrs by propidium iodide staining based flow cytometry (reference value: 68.58%); format: functional
MCF7 [12] = experiment: Induction of apoptosis in human MCF7 cells assessed as live cells at 11.2 ug/ml after 48 hrs by Annexin-V-FITC/propidium iodide staining based flow cytometry (reference value: 70.5%); format: functional; method in brief: as §3
MCF7 [13] = experiment: Induction of apoptosis in human MCF7 cells assessed as necrotic cells at 7.5 ug/ml after 48 hrs by Annexin-V-FITC/propidium iodide staining based flow cytometry (reference value: 5.79%); format: functional; method in brief: as §3
MCF7 [14] = experiment: Induction of apoptosis in human MCF7 cells assessed as live cells at 7.5 ug/ml after 48 hrs by Annexin-V-FITC/propidium iodide staining based flow cytometry (reference value: 70.5%); format: functional; method in brief: as §3
MCF7 [15] = experiment: Cell cycle arrest in human MCF7 cells assessed as accumulation at G2 phase at 11.2 ug/ml after 48 hrs by propidium iodide staining based flow cytometry (reference value: 13.24%); format: functional
MCF7 [16] = experiment: Cell cycle arrest in human MCF7 cells assessed as accumulation at G2 phase at 7.5 ug/ml after 48 hrs by propidium iodide staining based flow cytometry (reference value: 13.24%); format: functional
MCF7 [17] = experiment: Induction of apoptosis in human MCF7 cells assessed as necrotic cells at 11.2 ug/ml after 48 hrs by Annexin-V-FITC/propidium iodide staining based flow cytometry (reference value: 5.79%); format: functional; method in brief: as §3
MCF7 [18] = experiment: Induction of apoptosis in human MCF7 cells after 48 hrs by Annexin-V-FITC/propidium iodide staining based flow cytometry; format: functional, cell-based; method in brief: as §3
MCF7 [19] = experiment: Induction of apoptosis in human MCF7 cells assessed as early apoptotic cells at IC50 after 48 hrs by Annexin-V-FITC/propidium iodide staining based flow cytometry (reference value: 8.16%); format: functional; method in brief: as §3
MCF7 [20] = experiment: Induction of apoptosis in human MCF7 cells assessed as late apoptotic cells at 7.5 ug/ml after 48 hrs by Annexin-V-FITC/propidium iodide staining based flow cytometry (reference value: 15.6%); format: functional; method in brief: as §3
MCF7 [21] = experiment: Induction of apoptosis in human MCF7 cells assessed as late apoptotic cells at IC50 after 48 hrs by Annexin-V-FITC/propidium iodide staining based flow cytometry (reference value: 15.6%); format: functional; method in brief: as §3
MCF7 [22] = experiment: Cell cycle arrest in human MCF7 cells assessed as accumulation at S phase at 7.5 ug/ml after 48 hrs by propidium iodide staining based flow cytometry (reference value: 26.04%); format: functional
MCF7 [23] = experiment: Induction of apoptosis in human MCF7 cells assessed as early apoptotic cells at 11.2 ug/ml after 48 hrs by Annexin-V-FITC/propidium iodide staining based flow cytometry (reference value: 8.16%); format: functional; method in brief: as §3
MCF7 [24] = experiment: Induction of apoptosis in human MCF7 cells assessed as live cells at IC50 after 48 hrs by Annexin-V-FITC/propidium iodide staining based flow cytometry (reference value: 70.5%); format: functional; method in brief: as §3
MCF7 [25] = experiment: Induction of apoptosis in human MCF7 cells assessed as early apoptotic cells at 7.5 ug/ml after 48 hrs by Annexin-V-FITC/propidium iodide staining based flow cytometry (reference value: 8.16%); format: functional; method in brief: as §3
MCF7 [26] = experiment: Cell cycle arrest in human MCF7 cells assessed as accumulation at G1 phase at 7.5 ug/ml after 48 hrs by propidium iodide staining based flow cytometry (reference value: 68.58%); format: functional
MCF7 [27] = experiment: Induction of apoptosis in human MCF7 cells assessed as necrotic cells at IC50 after 48 hrs by Annexin-V-FITC/propidium iodide staining based flow cytometry (reference value: 5.79%); format: functional; method in brief: as §3

SMILES | IC50 [1] [µg/mL] | Activity [2] [µMequiv] | Activity [3] [µMequiv] | Activity [4] [µMequiv] | IC50 (SW480) [µg/mL] | IC50 (HepG2) [µg/mL] | Activity [5] [µMequiv] | Activity [6] [µMequiv] | Activity [7] [µMequiv] | IC50 (MCF7 [8]) [µg/mL] | other results
Nc1nc(N2CCN(Cc3ccccc3)CC2)sc1C(=O)c1cc2ccccc2oc1=O | 31.7 (≈ 71 µM) | 444 | 134 | 88.5 | 23.4 (≈ 52.4 µM) | 32 (≈ 71.7 µM) | 226 | 229 | 198 | 11.6 (≈ 26 µM) | –
O=C1O[C@H]([C@@H](O)CO)C(O)=C1O [ASCORBIC ACID] | 9.6 (≈ 54.5 µM) | 484 | 124 | 74.9 | – | – | 310 | 397 | 216 | – | –
Nc1nc(N2CCSCC2)sc1C(=O)c1cc2cc(Br)ccc2oc1=O | 27.7 (≈ 61.2 µM) | 171 | 70.5 | 57 | 44.5 (≈ 98.4 µM) | 29.7 (≈ 65.7 µM) | 94.3 | 164 | 78.5 | 12.5 (≈ 27.6 µM) | –
Nc1nc(N2CCOCC2)sc1C(=O)c1cc2cc(Br)ccc2oc1=O | 34.6 (≈ 79.3 µM) | 248 | 84.3 | 76.5 | 48.7 (≈ 112 µM) | 19.3 (≈ 44.2 µM) | 162 | 212 | 110 | 14.6 (≈ 33.5 µM) | –
Nc1nc(N2CCSCC2)sc1C(=O)c1cc2ccccc2oc1=O | 23.9 (≈ 64 µM) | 564 | 86.3 | 76.3 | 13 (≈ 34.8 µM) | 16.9 (≈ 45.3 µM) | 266 | 455 | 148 | 7.5 (≈ 20.1 µM) | Activity (MCF7 [9]): 9.08%; Activity (MCF7 [10]): 41.7%; Activity (MCF7 [11]): 89.83%; Activity (MCF7 [12]): 39.2%; Activity (MCF7 [13]): 24.2%; Activity (MCF7 [14]): 51.5%; Activity (MCF7 [15]): 6.44%; Activity (MCF7 [16]): 8.28%; Activity (MCF7 [17]): 13.2%; Activity (MCF7 [18]): Dose-dependent effect; Activity (MCF7 [19]): 4.65%; Activity (MCF7 [20]): 19.2%; Activity (MCF7 [21]): 19.2%; Activity (MCF7 [22]): 16.79%; Activity (MCF7 [23]): 5.9%; Activity (MCF7 [24]): 54.1%; Activity (MCF7 [25]): 5.15%; Activity (MCF7 [26]): 83.98%; Activity (MCF7 [27]): 18.3%
COc1cc([C@@H]2c3cc4c(cc3[C@@H](O[C@@H]3O[C@@H]5CO[C@@H](C)O[C@H]5[C@H](O)[C@H]3O)[C@H]3COC(=O)[C@H]23)OCO4)cc(OC)c1O [ETOPOSIDE] | – | – | – | – | 7.7 (≈ 13.1 µM) | 6.2 (≈ 10.5 µM) | – | – | – | 3.1 (≈ 5.27 µM) | –
Nc1nc(N2CCOCC2)sc1C(=O)c1cc2ccccc2oc1=O | 25.8 (≈ 72.2 µM) | 605 | 142 | 111 | 20.5 (≈ 57.4 µM) | 34.8 (≈ 97.4 µM) | 345 | 384 | 205 | 9.8 (≈ 27.4 µM) | –
